Assay results reported in ChEMBL document CHEMBL1629624, “In vitro and in vivo studies to characterize the clearance mechanism and potential cytochrome P450 interactions of anidulafungin” (Antimicrob Agents Chemother, 2009).

Assays:
Format in all cases: ADME, organism-based
[1] = Clearance in human whole blood at 100 uCi, iv by liquid scintillation counting; conditions: in vivo
In short: (§1)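 Nine healthy men, single i.v. infusion of [14C]drug (planned 100 mg/100 μCi, mean delivered 95 μCi) over 100 min. Heparinized blood sampled from 0 to 18 h, then daily through day 10, plus follow-up. Total radioactivity in plasma and whole blood by liquid scintillation counting, reported as mg equivalents. Noncompartmental analysis; values are means (%CV).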

[2] = Drug level in noncannulated Sprague-Dawley rat assessed as radioactive drug recovery in carcass at 5 mg/kg, iv after 168 hrs by liquid scintillation counting; set-up: dose 5 mg/kg, route intravenous; conditions: in vivo
In short: (§2)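 Male Sprague-Dawley rats, single i.v. bolus of [14C]drug. Five bile duct-cannulated rats: bile collected at 0-4, 4-8 and 8-24 h, then every 24 h to 168 h. Three noncannulated rats were killed at 168 h. Urine and feces collected over set intervals; carcass and cage washings taken at sacrifice. Liquid scintillation counting, expressed as percent of dose.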

[3] = Drug level in noncannulated Sprague-Dawley rat assessed as radioactive drug recovery in feces at 5 mg/kg, iv after 168 hrs by liquid scintillation counting; set-up: dose 5 mg/kg, route intravenous; conditions: in vivo; in short: as §2
[4] = system: Plasma; assay: Cmax in Sprague-Dawley rat plasma at 5 mg/kg, iv by liquid scintillation counting; set-up: dose 5 mg/kg, route intravenous; conditions: in vivo
In short: (§3)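 Male Sprague-Dawley rats, single i.v. bolus of [14C]drug. Blood by cardiac puncture from three noncannulated rats killed at each time from 0.25 to 168 h; plasma separated from an aliquot. Radioactivity by liquid scintillation counting. Parameters come from a composite profile of mean values, taking 1 g as equal to 1 ml.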

[5] = system: Plasma; assay: Clearance in human plasma at 100 uCi, iv by liquid scintillation counting; conditions: in vivo; in short: as §1
[6] = Tmax in Sprague-Dawley rat whole blood at 5 mg/kg, iv by liquid scintillation counting; set-up: dose 5 mg/kg, route intravenous; conditions: in vivo; in short: as §3
[7] = system: Plasma; assay: Mean residence time in human plasma at 100 uCi, iv by liquid scintillation counting; conditions: in vivo; in short: as §1
[8] = Drug level in bile-duct cannulated Sprague-Dawley rat assessed as radioactive drug recovery in bile at 5 mg/kg, iv after 168 hrs by liquid scintillation counting; set-up: dose 5 mg/kg, route intravenous; conditions: in vivo; in short: as §2
[9] = Drug level in bile-duct cannulated Sprague-Dawley rat assessed as radioactive drug recovery in feces at 5 mg/kg, iv after 168 hrs by liquid scintillation counting; set-up: dose 5 mg/kg, route intravenous; conditions: in vivo; in short: as §2
[10] = system: Plasma; assay: Half life in human plasma at 100 uCi, iv by liquid scintillation counting; in short: as §1
[11] = Drug level in human assessed as radioactive drug recovery in feces at 100 uCi, iv within 216 hrs by liquid scintillation counting; conditions: in vivo
In short: (§4)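 Nine healthy men given a single i.v. infusion of [14C]drug. Urine collected predose, at 0-2, 2-4, 4-8 and 8-24 h, then every 24 h to day 10. Feces collected predose and every 24 h to day 10. Radioactivity measured by liquid scintillation counting and totalled as cumulative percent of dose through 216 h.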

[12] = Cmax in human whole blood at 100 uCi, iv by liquid scintillation counting; set-up: route intravenous; conditions: in vivo; in short: as §1
[13] = system: Plasma; assay: Half life in Sprague-Dawley rat plasma at 5 mg/kg, iv by liquid scintillation counting; set-up: dose 5 mg/kg, route intravenous; conditions: in vivo; in short: as §3
[14] = Drug level in bile-duct cannulated Sprague-Dawley rat assessed as radioactive drug recovery in carcass at 5 mg/kg, iv after 168 hrs by liquid scintillation counting; set-up: dose 5 mg/kg, route intravenous; conditions: in vivo; in short: as §2
[15] = Half life in human whole blood at 100 uCi, iv by liquid scintillation counting; in short: as §1
[16] = Half life in Sprague-Dawley rat whole blood at 5 mg/kg, iv by liquid scintillation counting; set-up: dose 5 mg/kg, route intravenous; conditions: in vivo; in short: as §3
[17] = system: Plasma; assay: Tmax in human plasma at 100 uCi, iv by liquid scintillation counting; conditions: in vivo; in short: as §1
[18] = Volume of distribution at steady state in human whole blood at 100 uCi, iv by liquid scintillation counting; conditions: in vivo
In short: (§5)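 Healthy adult men (n = 9), single i.v. infusion of [14C]drug over 100 min at 1 mg/min. 100 mg/100 μCi was planned; the mean actually given was 88.3 mg and 95 μCi. Heparinized samples drawn from 0 h through day 10 and at follow-up. Total radioactivity in plasma or whole blood counted by liquid scintillation and expressed as mg equivalents. Noncompartmental analysis, given as mean (%CV).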

[19] = system: Plasma; assay: Tmax in Sprague-Dawley rat plasma at 5 mg/kg, iv by liquid scintillation counting; set-up: dose 5 mg/kg, route intravenous; conditions: in vivo; in short: as §3
[20] = system: Plasma; assay: Volume of distribution at steady state in human plasma at 100 uCi, iv by liquid scintillation counting; conditions: in vivo; in short: as §5
[21] = system: Plasma; assay: Volume of distribution at steady state in Sprague-Dawley rat plasma at 5 mg/kg, iv by liquid scintillation counting; set-up: dose 5 mg/kg, route intravenous; conditions: in vivo; in short: as §3
[22] = Mean residence time in human whole blood at 100 uCi, iv by liquid scintillation counting; conditions: in vivo; in short: as §1
[23] = Cmax in Sprague-Dawley rat whole blood at 5 mg/kg, iv by liquid scintillation counting; set-up: dose 5 mg/kg, route intravenous; conditions: in vivo; in short: as §3
[24] = Tmax in human whole blood at 100 uCi, iv by liquid scintillation counting; conditions: in vivo; in short: as §1
[25] = Volume of distribution at steady state in Sprague-Dawley rat whole blood at 5 mg/kg, iv by liquid scintillation counting; set-up: dose 5 mg/kg, route intravenous; conditions: in vivo
In short: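 Male Sprague-Dawley rats, single i.v. bolus of [14C]drug, 5 mg/kg. Blood by cardiac puncture from three non-cannulated rats killed at each time from 0.25 to 168 h. Radioactivity counted by liquid scintillation. Noncompartmental parameters taken from a composite profile of mean values per time point, assuming 1 g blood equals 1 ml.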

[26] = Drug level in human assessed as radioactive drug recovery in feces at 100 uCi, iv after 216 hrs by liquid scintillation counting; conditions: in vivo; in short: as §4
[27] = system: Plasma; assay: Cmax in human plasma at 100 uCi, iv by liquid scintillation counting; set-up: route intravenous; conditions: in vivo; in short: as §1
[28] = Drug level in human assessed as radioactive drug recovery in urine at 100 uCi, iv after 216 hrs by liquid scintillation counting; conditions: in vivo; in short: as §4

Question: With `CCCCCOc1ccc(-c2ccc(-c3ccc([14C](=O)N[C@H]4C[C@@H](O)[C@@H](O)NC(=O)[C@@H]5[C@@H](O)[C@@H](C)CN5C(=O)[C@H]([C@H](C)O)NC(=O)[C@H]([C@H](O)[C@@H](O)c5ccc(O)cc5)NC(=O)[C@@H]5C[C@@H](O)CN5C(=O)[C@H]([C@H](C)O)NC4=O)cc3)cc2)cc1` [[14C]-ANIDULAFUNGIN] as the compound, how does the CL [1] read?
Answer: Its CL is 0.356 L/h.

Question: What about the Drug uptake [2] of the same compound?
Answer: The Drug uptake was 23.1%.

Question: And the Drug uptake [3]?
Answer: Its Drug uptake is 77.1%.

Question: What about the Cmax [4] of the same compound?
Answer: Its Cmax is 6.84 ugequiv/ml.

Question: What about the CL [5] of the same compound?
Answer: The CL was 0.356 L/h.

Question: What about the Tmax [6] of the same compound?
Answer: The Tmax was 0.25 h.

Question: What about the MRT [7] of the same compound?
Answer: The MRT was 162 h.

Question: And the Drug uptake [8]?
Answer: The Drug uptake was 33.9%.

Question: What about the Drug uptake [9] of the same compound?
Answer: The Drug uptake was 17.1%.

Question: What about the t1/2 [10] of the same compound?
Answer: Its t1/2 is 119 h.

Question: And the Drug uptake [11]?
Answer: Its Drug uptake is 10%.

Question: And the Cmax [12]?
Answer: Its Cmax is 3380 ng/mL.

Question: What about the t1/2 [13] of the same compound?
Answer: The t1/2 was 52.9 h.

Question: What about the Drug uptake [14] of the same compound?
Answer: Its Drug uptake is 40.4%.

Question: What about the t1/2 [15] of the same compound?
Answer: The t1/2 was 139 h.

Question: And the t1/2 [16]?
Answer: Its t1/2 is 52.1 h.

Question: And the Tmax [17]?
Answer: The Tmax was 1.78 h.

Question: What about the Vdss [18] of the same compound?
Answer: The Vdss was 61.6 L.

Question: What about the Tmax [19] of the same compound?
Answer: The Tmax was 0.25 h.

Question: And the Vdss [20]?
Answer: The Vdss was 57.6 L.

Question: And the Vdss [21]?
Answer: The Vdss was 1.056 L/kg.

Question: What about the MRT [22] of the same compound?
Answer: The MRT was 174 h.

Question: And the Cmax [23]?
Answer: The Cmax was 11.5 ugequiv/ml.

Question: What about the Tmax [24] of the same compound?
Answer: Its Tmax is 1.75 h.

Question: What about the Vdss [25] of the same compound?
Answer: The Vdss was 0.696 L/kg.

Question: What about the Drug uptake [26] of the same compound?
Answer: The Drug uptake was 29.5%.

Question: And the Cmax [27]?
Answer: The Cmax was 3020 ng/mL.

Question: And the Drug uptake [28]?
Answer: Its Drug uptake is 0.56%.
